Test results reported in ChEMBL document CHEMBL1146871, “Hydrazides of clozapine: a new class of D1 dopamine receptor subtype selective antagonists” (Bioorg Med Chem Lett, 2006).

Columns and labels:
D(1A) dopamine receptor [1] = molecular target: T1, D(1A) dopamine receptor (Homo sapiens, UniProt P21728); test: Displacement of [3H]SCH 23390 from human dopamine D1 receptor expressed in CHO cells; assay type: cell-based
D(2) dopamine receptor [2] = molecular target: T2, D(2) dopamine receptor (Homo sapiens, UniProt P14416); test: Displacement of [3H]methylspiperone from human dopamine D2 receptor expressed in CHO cells; assay type: cell-based
[3] = molecular target: T3, Alpha-2A adrenergic receptor (Homo sapiens, UniProt P08913); test: Binding affinity at adrenergic alpha2A receptor
T3 sequence (P08913 whole entry): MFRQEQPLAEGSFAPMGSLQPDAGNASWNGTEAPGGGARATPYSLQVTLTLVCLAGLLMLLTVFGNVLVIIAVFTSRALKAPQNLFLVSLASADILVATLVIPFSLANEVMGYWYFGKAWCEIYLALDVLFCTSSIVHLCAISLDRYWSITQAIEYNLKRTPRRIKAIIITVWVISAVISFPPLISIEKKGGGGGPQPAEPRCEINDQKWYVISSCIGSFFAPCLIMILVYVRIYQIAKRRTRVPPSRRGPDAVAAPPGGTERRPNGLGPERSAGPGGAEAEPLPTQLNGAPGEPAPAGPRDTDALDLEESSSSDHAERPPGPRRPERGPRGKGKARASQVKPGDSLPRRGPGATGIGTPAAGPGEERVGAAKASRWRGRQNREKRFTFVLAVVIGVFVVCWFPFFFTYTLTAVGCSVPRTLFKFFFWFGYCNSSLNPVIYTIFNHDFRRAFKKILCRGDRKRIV

D(4) dopamine receptor = molecular target: T4, D(4) dopamine receptor (Homo sapiens, UniProt P21917); test: Binding affinity at dopamine D4 receptor
T4 sequence (P21917 whole entry): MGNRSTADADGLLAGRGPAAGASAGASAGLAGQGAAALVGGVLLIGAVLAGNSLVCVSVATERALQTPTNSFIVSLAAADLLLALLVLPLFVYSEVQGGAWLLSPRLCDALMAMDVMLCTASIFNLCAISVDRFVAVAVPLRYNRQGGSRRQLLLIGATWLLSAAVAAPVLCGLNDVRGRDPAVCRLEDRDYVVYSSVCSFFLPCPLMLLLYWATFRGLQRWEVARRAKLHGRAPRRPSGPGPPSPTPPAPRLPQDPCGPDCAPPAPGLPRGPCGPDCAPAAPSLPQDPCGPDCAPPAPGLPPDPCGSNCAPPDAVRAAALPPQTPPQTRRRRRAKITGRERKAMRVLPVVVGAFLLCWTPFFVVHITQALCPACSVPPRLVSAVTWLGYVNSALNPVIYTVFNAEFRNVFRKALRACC

D(2) dopamine receptor [4] = molecular target: T2, D(2) dopamine receptor; test: Binding affinity at dopamine D2 receptor
Method in brief: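 Membranes from cells stably expressing D2 receptor (4-7 pmol/mg protein; Ltk- cells in one passage, CHO in another), made by hypotonic lysis and 48,000g spin and stored at -80 °C. Incubated with 0.5 nM [3H]methylspiperone for 1 h at room temperature. Nonspecific binding set by 10 µM (-)-sulpiride. Rapid filtration, then scintillation counting. One-site competition fit; Ki is the mean of separate determinations.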

D(1B) dopamine receptor = D(1B) dopamine receptor (Homo sapiens, UniProt P21918); test: Binding affinity at dopamine D5 receptor
D(1A) dopamine receptor [5] = molecular target: T1, D(1A) dopamine receptor; test: Activity at dopamine D1 receptor by cAMP assay; assay type: functional; settings: for Activity: filed as antagonist
[6] = molecular target: 5-hydroxytryptamine receptor 2A (Homo sapiens, UniProt P28223); test: Binding affinity at 5HT2A receptor
Chain of 5-hydroxytryptamine receptor 2A (P28223 whole entry): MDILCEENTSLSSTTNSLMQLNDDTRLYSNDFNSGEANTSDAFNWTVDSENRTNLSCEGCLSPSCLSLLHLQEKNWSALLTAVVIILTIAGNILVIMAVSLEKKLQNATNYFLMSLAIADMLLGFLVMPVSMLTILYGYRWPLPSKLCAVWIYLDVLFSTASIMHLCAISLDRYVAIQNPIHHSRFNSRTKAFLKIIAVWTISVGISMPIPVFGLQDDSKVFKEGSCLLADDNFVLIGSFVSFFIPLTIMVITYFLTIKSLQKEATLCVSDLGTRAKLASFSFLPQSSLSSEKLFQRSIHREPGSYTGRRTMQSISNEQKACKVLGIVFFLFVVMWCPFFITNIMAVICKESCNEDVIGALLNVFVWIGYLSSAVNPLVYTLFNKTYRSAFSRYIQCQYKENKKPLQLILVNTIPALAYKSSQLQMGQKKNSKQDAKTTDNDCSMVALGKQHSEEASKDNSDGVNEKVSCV

T1 sequence (P21728 whole entry): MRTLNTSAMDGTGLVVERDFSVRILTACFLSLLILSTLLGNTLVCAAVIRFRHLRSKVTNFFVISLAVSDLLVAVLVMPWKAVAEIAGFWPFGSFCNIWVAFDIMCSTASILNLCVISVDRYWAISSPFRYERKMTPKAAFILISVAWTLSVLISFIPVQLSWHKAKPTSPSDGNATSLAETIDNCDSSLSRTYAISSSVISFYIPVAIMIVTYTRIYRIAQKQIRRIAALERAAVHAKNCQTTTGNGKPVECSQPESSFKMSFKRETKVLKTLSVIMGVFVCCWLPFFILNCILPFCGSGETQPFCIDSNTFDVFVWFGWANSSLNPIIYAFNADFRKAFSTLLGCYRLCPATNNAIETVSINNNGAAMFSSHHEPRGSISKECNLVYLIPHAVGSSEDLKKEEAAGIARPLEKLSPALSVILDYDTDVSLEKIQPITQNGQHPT
T2 sequence (P14416 whole entry): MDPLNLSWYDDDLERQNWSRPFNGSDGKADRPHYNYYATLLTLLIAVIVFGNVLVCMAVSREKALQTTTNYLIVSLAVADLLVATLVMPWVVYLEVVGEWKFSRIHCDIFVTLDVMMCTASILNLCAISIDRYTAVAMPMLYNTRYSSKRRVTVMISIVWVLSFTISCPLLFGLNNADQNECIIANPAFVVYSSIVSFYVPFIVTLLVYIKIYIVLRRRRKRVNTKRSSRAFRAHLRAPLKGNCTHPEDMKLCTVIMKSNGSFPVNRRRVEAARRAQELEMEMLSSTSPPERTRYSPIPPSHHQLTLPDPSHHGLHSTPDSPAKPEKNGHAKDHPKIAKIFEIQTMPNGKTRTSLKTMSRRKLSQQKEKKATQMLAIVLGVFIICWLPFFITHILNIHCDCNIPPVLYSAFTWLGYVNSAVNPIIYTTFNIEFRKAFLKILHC
Chain of D(1B) dopamine receptor (P21918 whole entry): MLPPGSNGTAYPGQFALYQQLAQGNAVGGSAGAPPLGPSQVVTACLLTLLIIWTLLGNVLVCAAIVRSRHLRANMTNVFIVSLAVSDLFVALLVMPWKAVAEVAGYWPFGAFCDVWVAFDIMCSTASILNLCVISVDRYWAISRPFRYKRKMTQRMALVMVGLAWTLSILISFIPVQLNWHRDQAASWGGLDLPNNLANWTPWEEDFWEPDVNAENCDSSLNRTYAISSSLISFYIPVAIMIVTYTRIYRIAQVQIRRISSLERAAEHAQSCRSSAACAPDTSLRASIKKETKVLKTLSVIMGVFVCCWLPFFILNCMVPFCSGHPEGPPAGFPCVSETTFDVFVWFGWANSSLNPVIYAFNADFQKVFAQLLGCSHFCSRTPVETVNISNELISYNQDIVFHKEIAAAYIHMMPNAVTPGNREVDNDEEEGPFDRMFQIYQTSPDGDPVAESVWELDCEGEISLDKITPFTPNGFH

A Ki (D(1A) dopamine receptor [1]) of 11 nM and a Ki (D(2) dopamine receptor [2]) of 630 nM were found for `CN1CCN(C2=Nc3cc(Cl)ccc3N(NC(=O)c3cccnc3Cl)c3ccccc32)CC1` in this work.
A Ki (D(1A) dopamine receptor [1]) of 86 nM and a Ki (D(2) dopamine receptor [2]) of 1900 nM were found for `CN1CCN(C2=Nc3cc(Cl)ccc3N(NC(=O)C(F)(F)F)c3ccccc32)CC1` in this work.
A Ki (D(1A) dopamine receptor [1]) of 23 nM and a Ki (D(2) dopamine receptor [2]) of 484 nM were found for `CN1CCN(C2=Nc3cc(Cl)ccc3N(NC(=O)c3nccc4ccccc34)c3ccccc32)CC1` in this work.
A Ki [3] of 327 nM, a Ki (D(4) dopamine receptor) of 808 nM and a Ki (D(2) dopamine receptor [4]) of 496 nM were found for `CN1CCN(C2=Nc3cc(Cl)ccc3N(NC(=O)c3c(N)cccc3Cl)c3ccccc32)CC1` in this work. It also gave a Ki (D(1A) dopamine receptor [1]) of 2.6 nM, a Ki (D(1B) dopamine receptor) of 53 nM and a Ki (D(2) dopamine receptor [2]) of 496 nM. The Kb (D(1A) dopamine receptor [5]) was 1.7 nM, the Activity (D(1A) dopamine receptor [5]) was “Antagonist” and the Ki [6] was 0.9 nM.
A Ki (D(1A) dopamine receptor [1]) of 30 nM and a Ki (D(2) dopamine receptor [2]) of 2080 nM were found for `CN1CCN(C2=Nc3cc(Cl)ccc3N(NC(=O)c3cnn(-c4ccccc4)c3C(F)(F)F)c3ccccc32)CC1` in this work.
A Ki (D(1A) dopamine receptor [1]) of 4 nM and a Ki (D(2) dopamine receptor [2]) of 390 nM were found for `CN1CCN(C2=Nc3cc(Cl)ccc3N(NC(=O)c3c(Cl)cc(Cl)cc3Cl)c3ccccc32)CC1` in this work.
A Ki (D(1A) dopamine receptor [1]) of 28 nM and a Ki (D(2) dopamine receptor [2]) of 196 nM were found for `CCOc1c(C(=O)NN2c3ccc(Cl)cc3N=C(N3CCN(C)CC3)c3ccccc32)sc2ccccc12` in this work.
A Ki (D(1A) dopamine receptor [1]) of 12 nM and a Ki (D(2) dopamine receptor [2]) of 6390 nM were found for `CN1CCN(C2=Nc3cc(Cl)ccc3N(NC(=O)c3ccc(Cl)c(Cl)c3)c3ccccc32)CC1` in this work.
A Ki (D(1A) dopamine receptor [1]) of 7.4 nM and a Ki (D(2) dopamine receptor [2]) of 1310 nM were found for `CN1CCN(C2=Nc3cc(Cl)ccc3N(NC(=O)c3ccc4ccccc4c3)c3ccccc32)CC1` in this work.
A Ki (D(1A) dopamine receptor [1]) of 22 nM and a Ki (D(2) dopamine receptor [2]) of 460 nM were found for `CN1CCN(C2=Nc3cc(Cl)ccc3N(NC(=O)c3ccon3)c3ccccc32)CC1` in this work.
A Ki (D(1A) dopamine receptor [1]) of 47 nM and a Ki (D(2) dopamine receptor [2]) of 3000 nM were found for `COc1ccc(C(=O)NN2c3ccc(Cl)cc3N=C(N3CCN(C)CC3)c3ccccc32)cc1` in this work.
A Ki (D(1A) dopamine receptor [1]) of 3.4 nM and a Ki (D(2) dopamine receptor [2]) of 240 nM were found for `CN1CCN(C2=Nc3cc(Cl)ccc3N(NC(=O)c3c(Cl)cccc3Cl)c3ccccc32)CC1` in this work.
A Ki (D(1A) dopamine receptor [1]) of 9 nM and a Ki (D(2) dopamine receptor [2]) of 3000 nM were found for `CN1CCN(C2=Nc3cc(Cl)ccc3N(NC(=O)c3ccsc3)c3ccccc32)CC1` in this work.
A Ki (D(1A) dopamine receptor [1]) of 62 nM and a Ki (D(2) dopamine receptor [2]) of 3820 nM were found for `CN1CCN(C2=Nc3cc(Cl)ccc3N(NC(=O)c3ccccc3NC3CCCCC3)c3ccccc32)CC1` in this work.
A Ki (D(1A) dopamine receptor [1]) of 7 nM and a Ki (D(2) dopamine receptor [2]) of 92 nM were found for `CN1CCN(C2=Nc3cc(Cl)ccc3N(NC(=O)c3c(N)cccc3C(F)(F)F)c3ccccc32)CC1` in this work.
A Ki (D(1A) dopamine receptor [1]) of 494 nM was found for `CC(=O)NN1c2ccc(Cl)cc2N=C(N2CCN(C)CC2)c2ccccc21` in this work.
A Ki (D(1A) dopamine receptor [1]) of 12 nM and a Ki (D(2) dopamine receptor [2]) of 374 nM were found for `CN1CCN(C2=Nc3cc(Cl)ccc3N(NC(=O)c3ccccc3F)c3ccccc32)CC1` in this work.
A Ki (D(1A) dopamine receptor [1]) of 79 nM and a Ki (D(2) dopamine receptor [2]) of 621 nM were found for `CN1CCN(C2=Nc3cc(Cl)ccc3N(NC(=O)CCc3ccccc3)c3ccccc32)CC1` in this work.
A Ki [3] of 791 nM, a Ki (D(4) dopamine receptor) of 1870 nM and a Ki (D(2) dopamine receptor [4]) of 287 nM were found for `Cc1cccc(C)c1C(=O)NN1c2ccc(Cl)cc2N=C(N2CCN(C)CC2)c2ccccc21` in this work. The Ki (D(1A) dopamine receptor [1]) was 3 nM, the Ki (D(1B) dopamine receptor) was 31 nM and the Ki (D(2) dopamine receptor [2]) was 287 nM. The Kb (D(1A) dopamine receptor [5]) was 2.8 nM, the Activity (D(1A) dopamine receptor [5]) was “Antagonist” and the Ki [6] was 2.2 nM.
A Ki (D(1A) dopamine receptor [1]) of 24 nM and a Ki (D(2) dopamine receptor [2]) of 608 nM were found for `CN1CCN(C2=Nc3cc(Cl)ccc3N(NC(=O)c3cc(Cl)cc(Cl)c3)c3ccccc32)CC1` in this work.
A Ki (D(1A) dopamine receptor [1]) of 14 nM and a Ki (D(2) dopamine receptor [2]) of 2390 nM were found for `CN1CCN(C2=Nc3cc(Cl)ccc3N(NC(=O)c3ccc(Br)cc3)c3ccccc32)CC1` in this work.
A Ki (D(1A) dopamine receptor [1]) of 154 nM and a Ki (D(2) dopamine receptor [2]) of 400 nM were found for `CCCC(=O)NN1c2ccc(Cl)cc2N=C(N2CCN(C)CC2)c2ccccc21` in this work.
A Ki (D(1A) dopamine receptor [1]) of 7.8 nM and a Ki (D(2) dopamine receptor [2]) of 215 nM were found for `CN1CCN(C2=Nc3cc(Cl)ccc3N(NC(=O)c3ccccc3N3CCCCC3)c3ccccc32)CC1` in this work.
A Ki (D(1A) dopamine receptor [1]) of 51 nM and a Ki (D(2) dopamine receptor [2]) of 431 nM were found for `CN1CCN(C2=Nc3cc(Cl)ccc3N(NC(=O)c3ccccc3Oc3ccccc3)c3ccccc32)CC1` in this work.
A Ki (D(1A) dopamine receptor [1]) of 28 nM was found for `CN1CCN(C2=Nc3cc(Cl)ccc3N(NC(=O)c3cnc4ccccc4c3)c3ccccc32)CC1` in this work.
A Ki (D(1A) dopamine receptor [1]) of 68 nM was found for `CN1CCN(C2=Nc3cc(Cl)ccc3N(NC(=O)c3ccc(C(F)(F)F)cc3)c3ccccc32)CC1` in this work.
